# Screening results: PubChem, Johns Hopkins Ion Channel Center
# hERG rescue – compounds protecting human hERG from proarrhythmic drug block. Q12809. CHO-hERG, FluxOR thallium flux, dofetilide IC70 present. activation (rescue from dofetilide block), less the hit threshold, % at 10 µM. 0.51% of 310,000 active;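 active = activation above the mean of controls blocked by dofetilide plus 5 SD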;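 note: thallium influx through hERG after potassium depolarization seen as dye fluorescence rise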
# KCNQ1 act – potentiators or activators of human KCNQ1 potassium channel | P51787 | CHO-K1 KCNQ1, thallium flux FluxOR fluorescence; stronger effect = higher value | B-score at 10 µM | 0.35% of 310,000 active | AID 2648;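 active = fluorescence ratio B-score, a plate-corrected score, at least three library SD, with initial intensity B-score within 5 SD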
#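 Schedule – 37 °C overnight plating, 90-min dark dye load, 20-min compound pretreatment · System – stable KCNQ1 CHO-K1 line · Probe or stimulus – thallium- and potassium-containing depolarizing buffer · Measured by – kinetic FluxOR fluorescence, 10 s baseline plus 110 s post-stimulus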
# KCNQ1 block – human KCNQ1 channel inhibition; P51787; CHO-K1 KCNQ1, FluxOR thallium flux fluorescence; stronger effect = higher value; B-score at 10 µM; 1.3% of 310,000 active; AID 2642;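 active = compounds whose thallium flux B-score, printed positive for inhibition, exceeds three library SD while starting fluorescence stays within three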;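 note: channel opened by potassium depolarization with thallium stimulus after 20 min compound exposure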
# KCNK9 block – blocks the human KCNK9 two-pore domain potassium channel | Q9NPC2 | HEK293 KCNK9, FluxOR thallium flux fluorescence; stronger effect = lower value | B-score at 10 µM | 1.2% of 310,000 active;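 active = ratio B-score over 3 SD below the library mean, with starting fluorescence within 5 SD of its mean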;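 note: negative B-score means less thallium flux so channel inhibition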
# KCNK3 inh – human KCNK3 channel inhibition, primary screen. B-score at 10 µM. 0.84% of 340,000 active. CHO-KCNK3 thallium flux, FluxOR fluorescence; stronger effect = lower value. O14649;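 active = B-score under library mean minus 4 SD, starting fluorescence ratio at most library mean plus 5 SD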;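 note: more negative B-score means stronger inhibition of thallium flux through KCNK3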
# * hit, by the source's call; i = inactive; · = no result given. This is a sample that favours compounds with a hit; in the whole collection about 3.1% have one here.
SMILES,hERG rescue,KCNQ1 act,KCNQ1 block,KCNK9 block,KCNK3 inh
N=C1S/C(=C\c2ccco2)C(=O)N1c1nccs1,-4,9*,i,i,i
O=C(COC(=O)c1cccc(F)c1)Nc1ccc2c(c1)OCCO2,·,·,·,·,i
O=C(/C=C/c1ccco1)Nc1cccc(S(=O)(=O)N2CCOCC2)c1,-4,i,i,i,i
CC(C)C(c1nnnn1Cc1ccco1)N1CCN(c2cccc(Cl)c2)CC1 (stereo not drawn),-4,i,i,-8*,i
COc1ccc(C(=O)Nc2ccc(C)c(S(=O)(=O)N3CCCCCC3)c2)cc1,-21,i,i,i,i
Cc1cc(OCC(=O)NNC(=S)NC(=O)c2ccc(Br)o2)ccc1Cl,-10,33*,i,i,i
CN(C)S(=O)(=O)c1ccc2nc(NC(=O)c3cccnc3)sc2c1,-6,i,i,i,i
FC(F)Sc1ccc(NC(=S)NC(c2ccccc2)c2ccccc2)cc1,-43,i,11*,i,i
COc1cccc(OCCNc2ccc([N+](=O)[O-])cn2)c1,·,·,·,·,i
O=C1C=C(c2cnc3ccccc3c2)C[C@@H](c2ccc3c(c2)OCO3)C1,·,·,·,·,i
CC(=O)Nc1ccc(NC(=O)C(C)OC(=O)c2ccc3ccccc3n2)cc1 (stereo not drawn),·,·,·,·,i
Nc1nc(CN2CCN(c3ccccc3)CC2)nc(N2CCCc3ccccc32)n1,-8,i,i,i,i
CCOC(=S)NC(=O)c1sc2ccccc2c1Cl,22*,96*,i,i,i
O=C(COC(=O)c1ccc(S(=O)(=O)C(F)F)cc1)Nc1ccccc1C(=O)NC1CC1,·,·,·,·,i
COC(=O)c1sccc1NC(=O)c1cc(-c2ccc(C)cc2C)nc2ccccc12,-18,i,8*,i,i
CC(C)c1ccc(NC(=O)CCN2C(=O)[C@@H]3Cc4ccccc4CN3C2=O)cc1,-10,i,i,i,i
CCC1Oc2ccccc2N(CC(=O)NCCN2C(C)CCCC2C)C1=O (stereo not drawn),7.2*,i,i,i,i
O=C(OCCc1cc2ccccc2c(=O)o1)c1cccc(Br)c1,·,·,·,·,-8.8*
Cc1cccc(/N=C/c2sc3ccccc3c2O)n1,6.7*,8*,i,i,i
CCc1ccc(-n2c(SCC(=O)NC3CCS(=O)(=O)C3)nc3ccccc3c2=O)cc1 (stereo not drawn),·,·,·,·,i
COc1ccccc1N1CCN(C(=O)CCCN2C(=O)c3cccc4cccc(c34)C2=O)CC1,-3,i,6*,i,i
O=C(NC(O)C(=O)c1ccc(F)cc1)c1ccc(F)cc1 (stereo not drawn),-5,i,i,i,i
CCCCC1C(=O)N(c2ccccc2)N(c2ccc(O)cc2)C1=O (stereo not drawn),·,·,·,·,-10*
O=C(Nc1nccs1)c1cc(-c2ccccc2)nc2ccccc12,-14,i,i,-6.7*,i
S=C(Nc1ccc(Br)cc1)N1CCn2cccc2C1c1cccnc1 (stereo not drawn),-16,22*,i,i,i
SMILES,hERG rescue,KCNQ1 act,KCNQ1 block,KCNK9 block,KCNK3 inh
COc1ccc(C(c2nnnn2C(C)(C)C)N2CCN(c3nc4ccccc4s3)CC2)cc1 (stereo not drawn),-10,i,i,-7.1*,i
COc1ccc2cc(-c3[nH]ncc3CN3CCCC3c3nonc3C)ccc2c1 (stereo not drawn),-7,i,i,i,i
COc1ccc([C@@H]2CC(=O)c3c(O)cc(O)cc3O2)cc1O,·,·,·,·,i
C=CC[C@H]1CC(C)=C[C@H](CC=C)N1C(=O)c1cc(COc2ccccc2SC)on1,-13,i,8*,i,i
CSc1nc(C)c(CCO)c(=O)[nH]1,-2,i,i,i,i
Cc1ccc(/C=N/Nc2ncc(Cl)cc2Cl)s1,-23,i,7*,i,i
Cc1ccc(-c2cc(-c3ccccc3)nc(N/N=C/c3cccnc3)n2)cc1,-14,i,i,i,i
Cc1[nH]n(-c2ccccc2)c(=O)c1N=Nc1ccc(C(N)=O)cc1,10*,i,i,i,i
C[C@H](CO)N1C[C@H](C)[C@@H](CN(C)S(=O)(=O)c2ccccc2)Oc2ccc(NC(=O)CCN3CCOCC3)cc2C1=O,·,·,·,·,i
CC(=O)CC1OC(=O)C(Br)=C1NCc1ccccc1 (stereo not drawn),-7,i,6*,i,i
Cc1nc(OCc2ccccc2)c2sc3nc4c(cc3c2n1)COC(C)(C)C4,-3,i,i,i,i
CCN1CCN(Cc2ccc(NC(=O)c3ccc(C)c(NC(=O)C(=O)c4c[nH]c5ccccc45)c3)cc2C(F)(F)F)CC1,-40,i,12*,i,i
CC[C@@H](C)[C@H](CN[C@H](CNC)C(C)C)NC[C@@H](C)c1ccc(CC(C)C)cc1,-29,i,8*,i,i
CCCc1cc(=O)n2[nH]c(-c3ccc(OC)cc3)nc2n1,-6,i,i,-7.8*,i
O=[N+]([O-])c1ccc(S(=O)(=O)NCC2CC3CCC2C3)cc1 (stereo not drawn),-3,i,7*,i,i
Cc1ccc(F)c(Oc2cc(NN3CCCCC3)c([N+](=O)[O-])cc2[N+](=O)[O-])c1,-9,i,i,-7.3*,i
CC1=C(CC(=O)c2ccc(Cl)cc2)C(=O)c2ccccc2C1=O,-10,i,i,-6.7*,i
CCC(=O)N(NC1=NS(=O)(=O)c2ccccc21)S(=O)(=O)c1ccc(C)cc1,-19,i,i,i,i
O=C(Nc1nc(-c2cccs2)cs1)c1ccc(S(=O)(=O)N2CCCCC2)cc1,-7,i,6*,i,i
CCN(CC)CCNS(=O)(=O)c1ccc(C(=O)NN)cc1,-9,i,i,i,i
CC(C)(C)c1nc2c(s1)CCc1onc(-c3ccc(Cl)cc3)c1-2,-10,i,i,i,i
COc1ccccc1OCc1ccc(C(=O)N(C)c2ccccc2)o1,-6,i,i,i,i
CC(=O)NS(=O)(=O)c1ccc(NC(=O)COc2ccc(C(=O)c3ccccc3)cc2)cc1,-7,i,i,i,i
CCOC(=O)C1=C(C)N(c2ccc(OC)cc2)C(=O)/C1=C\c1cccs1,-4,i,i,i,i
O=S(=O)(NC(=S)NC1CCCCC1)c1ccc(Cl)cc1,5.5*,i,i,i,i
